Measurements as given in ChEMBL document CHEMBL5257137, “Inhibition of Thiamine Diphosphate-Dependent Enzymes by Triazole-Based Thiamine Analogues” (ACS Med Chem Lett, 2023).

Legend:
Plasmodium falciparum [1] = test: Antiplasmodial activity against Plasmodium falciparum 3D7 infected in human erythrocyte assessed as intraerythrocytic growth inhibition in thiamine-free medium by [3H]-hypoxanthine incorporation assay; format: functional, organism-based; details: 3D7, Erythrocyte
Plasmodium falciparum [2] = test: Antiplasmodial activity against Plasmodium falciparum 3D7 infected in human erythrocyte assessed as intraerythrocytic growth inhibition in presence thiamine-rich medium by [3H]-hypoxanthine incorporation assay; format: functional, organism-based; details: 3D7, Erythrocyte
Plasmodium falciparum [3] = test: Antiplasmodial activity against chloroquine-sensitive Plasmodium falciparum 3D7 infected in human erythrocyte assessed as inhibition of parasite proliferation in thiamine free medium by SYBR-Safe assay; format: functional, organism-based; details: 3D7, Erythrocyte
Summary of the method: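 3D7 parasites in human erythrocytes cultured in thiamine-free medium with a range of compound concentrations. […] Means come from three independent experiments, each run in three technical replicates.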

Plasmodium falciparum [4] = test: Antiplasmodial activity against chloroquine-sensitive Plasmodium falciparum 3D7 infected in human erythrocyte assessed as inhibition of parasite proliferation in presence of 2.97uM thiamine by SYBR-Safe assay; format: functional, organism-based; details: 3D7, Erythrocyte
Summary of the method: (§1)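 P. falciparum 3D7-infected erythrocytes were exposed to compound in culture medium with added thiamine, 2.97 μM or 297 μM. Proliferation was read as parasite DNA by SYBR-Safe assay.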

Plasmodium falciparum [5] = test: Antiplasmodial activity against chloroquine-sensitive Plasmodium falciparum 3D7 infected in human erythrocyte assessed as inhibition of parasite proliferation in presence of 297uM thiamine by SYBR-Safe assay; format: functional, organism-based; details: 3D7, Erythrocyte; summary of the method: as §1
Escherichia coli [6] = test: Inhibition of Escherichia coli OGDHc E1 subunit assessed as DCPIP reduction at 250 uM preincubated for 60 mins followed by […] addition using 125 uM ThDP as substrate by microplate reader analysis
Aerococcus viridans [7] = test: Inhibition of Aerococcus viridans pyruvate oxidase at 250 uM preincubated for 30 mins followed by pyruvate addition using 125 uM ThDP as substrate by microplate reader analysis
Escherichia coli [8] = test: Inhibition of Escherichia coli OGDHc E1 subunit assessed as DCPIP reduction at 250 uM preincubated for 60 mins followed by […] addition using 50 uM ThDP as substrate by microplate reader analysis
Summary of the method: (§2)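 Single-point preliminary screen with compound at 250 μM and ThDP at 50 μM. Values are means of three technical replicates.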

Aerococcus viridans [9] = test: Inhibition of Aerococcus viridans pyruvate oxidase at 250 uM preincubated for 30 mins followed by pyruvate addition using 50 uM ThDP as substrate by microplate reader analysis; summary of the method: as §2
[10] = target: T1, Pyruvate dehydrogenase E1 component subunit alpha, somatic form, mitochondrial (Sus scrofa, UniProt P29804); test: Inhibition of porcine PDHc E1-subunit assessed as DCPIP reduction preincubated for 30 mins followed by pyruvate addition using 10 uM ThDP as substrate by microplate reader analysis
T1 sequence (P29804 whole entry): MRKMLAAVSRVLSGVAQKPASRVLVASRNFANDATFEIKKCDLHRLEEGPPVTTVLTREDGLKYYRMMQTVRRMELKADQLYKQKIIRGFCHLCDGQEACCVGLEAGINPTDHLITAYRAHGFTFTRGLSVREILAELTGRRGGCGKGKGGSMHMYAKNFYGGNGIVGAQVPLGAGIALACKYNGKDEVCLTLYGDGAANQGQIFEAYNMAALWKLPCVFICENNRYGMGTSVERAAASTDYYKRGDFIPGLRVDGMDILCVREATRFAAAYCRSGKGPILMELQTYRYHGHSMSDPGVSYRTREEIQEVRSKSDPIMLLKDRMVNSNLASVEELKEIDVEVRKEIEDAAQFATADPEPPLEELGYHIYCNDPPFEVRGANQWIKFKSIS

[11] = target: T1, Pyruvate dehydrogenase E1 component subunit alpha, somatic form, mitochondrial; test: Inhibition of porcine PDHc E1-subunit assessed as inhibition constant preincubated for 30 mins followed by pyruvate addition using 10 uM ThDP as substrate by microplate reader analysis

| SMILES | inhibition (Escherichia coli [6]) [%] | inhibition (Aerococcus viridans [7]) [%] | inhibition (Escherichia coli [8]) [%] | inhibition (Aerococcus viridans [9]) [%] | other results |
| --- | --- | --- | --- | --- | --- |
| Cc1ncc(C[n+]2csc(CCO)c2C)c(O)n1 |  |  |  |  | IC50 (Plasmodium falciparum [1]): 11 µM; IC50 (Plasmodium falciparum [2]): 5.2 µM; IC50 (Plasmodium falciparum [3]): 11 µM; IC50 (Plasmodium falciparum [4]): 5.2 mM; IC50 (Plasmodium falciparum [5]): 5.5 mM |
| Cc1ncc(Cn2cc(CCCCn3cc(-c4ccc(F)cc4)nn3)nn2)c(N)n1 | < 20 | < 20 | < 20 | < 20 |  |
| Cc1ncc(Cn2cc(CCCn3cc(-c4ccccc4)nn3)nn2)c(N)n1 | < 20 | < 20 | < 20 | < 20 |  |
| Cc1ncc(Cn2cc(CCCCC(=O)NO)nn2)c(N)n1 |  |  |  |  | IC50 [10]: 8 µM; Ki [11]: 40 nM; IC50 (Plasmodium falciparum [3]): 3 µM |
| COc1ccc(-c2cn(CCc3cn(Cc4cnc(C)nc4N)nn3)nn2)cc1 | < 20 | < 20 |  | < 20 |  |
| Cc1ncc(Cn2cc(CCCC(=O)NO)nn2)c(N)n1 |  |  |  |  | IC50 [10]: 9 µM; Ki [11]: 45 nM |

Now from value to compound, other results behind:

| inhibition (Escherichia coli [6]) [%] | inhibition (Aerococcus viridans [7]) [%] | inhibition (Escherichia coli [8]) [%] | inhibition (Aerococcus viridans [9]) [%] | SMILES | other results |
| --- | --- | --- | --- | --- | --- |
| < 20 | < 20 |  |  | Cc1ncc(Cn2cc(CCn3cc(-c4ccccc4)nn3)nn2)c(N)n1 |  |
| < 20 | < 20 |  | < 20 | Cc1ncc(Cn2cc(CCn3cc(-c4ccc(F)cc4)nn3)nn2)c(N)n1 |  |
| < 20 | < 20 | < 20 | < 20 | Cc1ncc(Cn2cc(CCCn3cc(-c4ccc(F)cc4)nn3)nn2)c(N)n1 |  |
| < 20 | < 20 | < 20 | < 20 | Cc1ncc(Cn2cc(CCCCn3cc(-c4ccccc4)nn3)nn2)c(N)n1 |  |
| < 20 | < 20 | < 20 | < 20 | COc1ccc(-c2cn(CCCCc3cn(Cc4cnc(C)nc4N)nn3)nn2)cc1 | IC50 [10]: 6 µM |
| < 20 | < 20 | < 20 | < 20 | COc1ccc(-c2cn(CCCc3cn(Cc4cnc(C)nc4N)nn3)nn2)cc1 |  |
